The record followed here is PMC7424198 (iScience, 2020).

The nature of this series: Thermal unfolding monitored by CD spectroscopy. The series is classed as physicochemical. To be noted: 20 μM protein, 10 mM phosphate buffer pH 7.4, 2 °C intervals, 20 to 90 °C. A digest of the protocol: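 TM read as the transition point from the first derivative of the CD thermal unfolding curve. Reversibility was checked by comparing spectra recorded before and after heating. The 202 nm signal was followed during denaturation to look for an isodichroic point, which would indicate a two-state helix–unfolded transition. Spectra were recorded on 20 μM protein in 10 mM phosphate buffer.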

Consider aureocin A53, for which the “transition midpoint (TM) of thermal unfolding” value is around 54 °C.
